The results in this text go back to ChEMBL document CHEMBL5325390, “1,2,4-Triazole-3-thione analogues with an arylakyl group at position 4 as metallo-β-lactamase inhibitors” (Bioorg Med Chem, 2022).

For one series, the target named is Beta-lactamase VIM-1 (Bacteria, UniProt Q8GDC1). The series is described as follows: Binding affinity to VIM-1 (unknown origin) expressed in Escherichia coli BL21(DE3) assessed as inhibition constant by measuring rate of substrate hydrolysis by UV-Vis spectrophotometric analysis. The method, boiled down: (§1)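 Purified MBL (1–70 nM) with 150 µM imipenem or meropenem as reporter substrate, 50 mM HEPES pH 7.5, 30 °C. Hydrolysis followed by absorbance at 300 nm without and with inhibitor (0.5 µM–1 mM). Ki from the slope of v0/vi vs [I] under a competitive model, or from Dixon plots varying inhibitor and substrate. […] Triplicate, mean ± SD.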

Series [1] can be described thus: Binding affinity to VIM-2 (unknown origin) expressed in Escherichia coli BL21(DE3) assessed as inhibition constant by measuring rate of substrate hydrolysis by UV-Vis spectrophotometric analysis. The essentials:
as §1

The nature of series [2]: Binding affinity to VIM-4 (unknown origin) expressed in Escherichia coli BL21(DE3) assessed as inhibition constant by measuring rate of substrate hydrolysis by UV-Vis spectrophotometric analysis. The method, boiled down: as §1
Series [3] addresses Metallo-beta-lactamase type 2 (Bacteria, UniProt C7C422). The series is described as follows: Binding affinity to NDM1 (unknown origin) expressed in Escherichia coli BL21(DE3) assessed as inhibition constant by measuring rate of substrate hydrolysis by UV-Vis spectrophotometric analysis. Conditions: read-out: Ki. The method, boiled down:
as §1

For series [4], the system named is Klebsiella pneumoniae. The series is described as follows: Antimicrobial synergistic activity against blaVIM-1-producing multidrug-resistant Klebsiella pneumoniae 7023 clinical isolate assessed as meropenem MIC at 32 ug/ml by CLSI based broth microdilution method (reference value: 16 ug/ml). Format: functional. Conditions: dose 32 µg/ml. (In general: Broth dilution looks for growth in wells or tubes with falling amounts of substance.)

Series [5] deals with Klebsiella pneumoniae. The series is described as follows: Antimicrobial synergistic activity against blaVIM-4-producing multidrug-resistant Klebsiella pneumoniae VA416/02 clinical isolate assessed as meropenem MIC at 32 ug/ml by CLSI based broth microdilution method (reference value: 16 ug/ml). Format: functional. Conditions: dose 32 µg/ml.
The next series deals with Escherichia coli. The series is described as follows: Synergistic antimicrobial activity against blaNDM-1-producing multidrug-resistant Escherichia coli SI-004M clinical isolate assessed as meropenem MIC at 32 ug/ml by CLSI based microdilution method (reference value: 64 ug/ml). Format: functional. The settings on record: dose 32 µg/ml.
The target of series [6] is T1, Angiotensin-converting enzyme (Oryctolagus cuniculus) (UniProt P12822).
T1 sequence (whole entry): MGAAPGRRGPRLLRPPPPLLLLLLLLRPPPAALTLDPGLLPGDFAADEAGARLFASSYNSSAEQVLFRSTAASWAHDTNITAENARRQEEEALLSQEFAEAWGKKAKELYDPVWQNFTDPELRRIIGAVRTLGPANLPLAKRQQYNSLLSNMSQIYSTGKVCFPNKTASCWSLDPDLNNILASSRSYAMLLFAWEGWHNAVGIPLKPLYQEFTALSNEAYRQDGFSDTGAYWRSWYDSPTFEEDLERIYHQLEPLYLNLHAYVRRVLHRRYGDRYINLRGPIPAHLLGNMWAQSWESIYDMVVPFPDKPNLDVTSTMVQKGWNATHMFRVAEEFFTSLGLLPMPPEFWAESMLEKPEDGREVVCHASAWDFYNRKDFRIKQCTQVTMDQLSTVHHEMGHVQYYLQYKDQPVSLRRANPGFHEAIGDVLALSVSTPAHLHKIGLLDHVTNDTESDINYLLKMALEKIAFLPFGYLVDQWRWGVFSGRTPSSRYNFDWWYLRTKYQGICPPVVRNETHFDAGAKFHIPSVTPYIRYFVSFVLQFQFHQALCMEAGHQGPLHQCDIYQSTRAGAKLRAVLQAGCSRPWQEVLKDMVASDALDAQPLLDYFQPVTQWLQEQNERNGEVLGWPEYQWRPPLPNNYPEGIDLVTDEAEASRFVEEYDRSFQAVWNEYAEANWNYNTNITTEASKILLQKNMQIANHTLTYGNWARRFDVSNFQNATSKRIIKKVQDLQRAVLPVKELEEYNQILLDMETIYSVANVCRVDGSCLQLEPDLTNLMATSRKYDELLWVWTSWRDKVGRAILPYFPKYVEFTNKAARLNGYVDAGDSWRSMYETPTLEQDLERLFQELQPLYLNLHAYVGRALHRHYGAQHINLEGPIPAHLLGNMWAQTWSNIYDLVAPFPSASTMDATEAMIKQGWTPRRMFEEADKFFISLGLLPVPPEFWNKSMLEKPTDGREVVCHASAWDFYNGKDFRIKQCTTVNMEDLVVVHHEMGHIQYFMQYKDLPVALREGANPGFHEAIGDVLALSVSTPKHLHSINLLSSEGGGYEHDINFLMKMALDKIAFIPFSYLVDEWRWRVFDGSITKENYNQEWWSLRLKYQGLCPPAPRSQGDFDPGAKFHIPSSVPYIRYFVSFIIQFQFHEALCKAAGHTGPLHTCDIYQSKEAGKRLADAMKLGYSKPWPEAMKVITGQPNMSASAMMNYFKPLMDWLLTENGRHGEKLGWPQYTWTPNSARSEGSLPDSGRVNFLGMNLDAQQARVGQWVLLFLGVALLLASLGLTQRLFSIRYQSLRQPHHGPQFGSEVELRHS
The series is described as follows: Inhibition of rabbit lung angiotensin-converting enzyme at 100 uM using Abz-Gly-Phe-(NO2)-Pro as substrate by fluorescence based microplate reader analysis relative to control. Format: tissue-based. The essentials:
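Rabbit lung ACE, 1.5 mU per well, in 150 mM Tris, 750 mM NaCl, pH 8.3, with Abz-Gly-Phe(NO2)-Pro substrate. Blank-corrected fluorescence of released Abz-Gly-OH (ex 316, em 413 nm) followed up to 90 min. Test compounds at 100 µM; captopril control at 100 nM. Inhibition % = 100 − (vi/v0 × 100).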

For series [7], the target named is T2, Angiotensin-converting enzyme (Oryctolagus cuniculus, UniProt P12822).
T2 sequence (P12822 whole entry): T1 sequence (whole entry)
Nature of the series: Binding affinity to rabbit lung angiotensin-converting enzyme assessed as inhibition constant.

The test system of another series is HeLa. The series is described as follows: Cytotoxicity against human HeLa cells assessed as induction of cell lysis upto 250 uM measured for 72 hrs by realtime-glo MT assay. Format: toxicity, cell-based. The essentials:
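HeLa cells at 1,500 cells/well exposed to compound up to 250 µM for up to 72 h. Viability read by RealTime-Glo MT luminescent assay. Triplicate.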

The subject of series [8] is metallo-β-lactamase IMP-1 (Pseudomonas aeruginosa). Nature of the series: Inhibition of IMP1 (unknown origin) expressed in Escherichia coli BL21(DE3) assessed as substrate hydrolysis at 100 uM by UV-Vis spectrophotometric analysis relative to control.
Series [9] has the same test system. Nature of the series: Inhibition of IMP1 (unknown origin) expressed in Escherichia coli BL21(DE3) assessed as substrate hydrolysis at 200 uM by UV-Vis spectrophotometric analysis relative to control.

Metallo-beta-lactamase type 2, sequence (C7C422 whole entry): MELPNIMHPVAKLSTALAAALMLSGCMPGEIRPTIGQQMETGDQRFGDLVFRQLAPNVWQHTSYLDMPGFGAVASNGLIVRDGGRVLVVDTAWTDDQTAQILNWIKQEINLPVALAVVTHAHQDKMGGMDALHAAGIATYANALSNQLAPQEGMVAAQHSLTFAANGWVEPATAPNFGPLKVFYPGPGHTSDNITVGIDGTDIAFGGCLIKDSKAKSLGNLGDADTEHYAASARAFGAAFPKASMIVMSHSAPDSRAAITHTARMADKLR

As to `Oc1ccc(CCn2c(-c3cccc(-c4ccccc4)c3)n[nH]c2=S)c(O)c1`, the Ki (as a rule, the dissociation constant of the complex between target and ligand, obtained from inhibition or displacement) on Beta-lactamase VIM-1 was 410 nM; in series [1] it was 1300 nM; in series [2], 820 nM; in series [3], 14300 nM; in series [7], 55000 nM. In addition, the MIC (as a rule, the lowest concentration found to suppress growth) was found to be 2 µg/mL in the series with Klebsiella pneumoniae [4], 4 µg/mL in the series on Klebsiella pneumoniae [5] and 32 µg/mL with Escherichia coli. Also, the inhibition – broadly, the relative decrease from the control value, in per cent – in series [6] was 35%; in [8], less than 30%; in series [9], less than 50%. In addition, the Activity result in the series on HeLa was “Non-Toxic”.
